Values after ≈ are worked out from the molar mass of the structure shown. Where a SMILES comes first, the peptide text is derived from it.
Experiments:
[1] = system: Pseudomonas syringae; experiment: Antibacterial activity against Pseudomonas syringae pv tobaci after 18 to 20 hrs by microbroth dilution method; assay type: functional
Method in brief: (§1)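 CLSI microbroth dilution, adapted. Mid-log bacteria, 2 × 10^6 CFU/mL in Mueller-Hinton broth, mixed 1:1 with MH broth holding peptide in serial 2-fold dilutions in 20% ethanol (0.75-48 μM). Incubated 18-20 h at 37 °C; growth read as A600. MIC is the lowest concentration giving 100% growth inhibition.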

[2] = Toxicity in human erythrocytes assessed as hemolysis at 6 uM after 40 mins; assay type: cell-based, Erythrocyte; details: read-out: Activity
Method in brief: (§2)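 Human red blood cells suspended in 0.9% (w/v) NaCl and incubated 40 min at 37 °C with gentle mixing with serial 2-fold peptide dilutions (peptide predissolved in 20% ethanol). Spun 5 min at 900g; supernatant read at 415 nm. Cells lysed in distilled water set the 100% lysis reference.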

[3] = system: Enterococcus faecalis; experiment: Antibacterial activity against Enterococcus faecalis ATCC 29212 after 18 to 20 hrs by microbroth dilution method; assay type: functional; method in brief: as §1
[4] = system: Yersinia pseudotuberculosis; experiment: Antibacterial activity against Yersinia pseudotuberculosis YPIII after 18 to 20 hrs by microbroth dilution method; assay type: functional
Method in brief: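 Broth microdilution adapted from CLSI. Mid-log bacteria at 2 × 10^6 CFU/mL in Mueller-Hinton broth were mixed 1:1 with MH broth containing peptide in serial 2-fold dilutions (peptide in 20% ethanol), 0.75-48 μM. Plates were incubated 18-20 h at 37 °C and growth was read as A600. MIC is the concentration giving 100% growth inhibition.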

[5] = Toxicity in human erythrocytes assessed as hemolysis at 1.5 uM after 40 mins; assay type: cell-based, Erythrocyte; details: read-out: Activity; method in brief: as §2
[6] = system: Pseudomonas aeruginosa; experiment: Antibacterial activity against Pseudomonas aeruginosa ATCC 27853 after 18 to 20 hrs by microbroth dilution method; assay type: functional; method in brief: as §1
[7] = system: Staphylococcus epidermidis; experiment: Antibacterial activity against Staphylococcus epidermidis ATCC 12228 after 18 to 20 hrs by microbroth dilution method; assay type: functional; method in brief: as §1
[8] = system: Priestia megaterium; experiment: Antibacterial activity against Bacillus megaterium Bm11 after 18 to 20 hrs by microbroth dilution method; assay type: functional; method in brief: as §1
[9] = Toxicity in human erythrocytes assessed as hemolysis at 12 uM after 40 mins; assay type: cell-based, Erythrocyte; details: read-out: Activity; method in brief: as §2
[10] = system: Saccharomyces cerevisiae; experiment: Antifungal activity against Saccharomyces cerevisiae after 18 to 20 hrs by microbroth dilution method; assay type: functional
Method in brief: (§3)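 Yeasts tested by adapted CLSI microbroth dilution in Winge medium. Peptide given in serial 2-fold dilutions (0.75-48 μM, made in 20% ethanol). Incubation 18-20 h at 30 °C, read at A600. MIC taken as the concentration giving complete (100%) growth inhibition.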

[11] = system: Acinetobacter baumannii; experiment: Antibacterial activity against Acinetobacter baumannii ATCC 19606 after 18 to 20 hrs by microbroth dilution method; assay type: functional; method in brief: as §1
[12] = system: Staphylococcus aureus; experiment: Antibacterial activity against Staphylococcus aureus ATCC 25923 after 18 to 20 hrs by microbroth dilution method; assay type: functional; method in brief: as §1
[13] = system: Candida albicans; experiment: Antifungal activity against Candida albicans ATCC 10231 after 18 to 20 hrs by microbroth dilution method; assay type: functional; method in brief: as §3
[14] = system: Schizosaccharomyces pombe; experiment: Antifungal activity against Schizosaccharomyces pombe after 18 to 20 hrs by microbroth dilution method; assay type: functional; method in brief: as §3
[15] = system: Pseudomonas aeruginosa; experiment: Antibacterial activity against Pseudomonas aeruginosa ATCC 15692 after 18 to 20 hrs by microbroth dilution method; assay type: functional; method in brief: as §1
[16] = Toxicity in human erythrocytes assessed as hemolysis at 24 uM after 40 mins; assay type: cell-based, Erythrocyte; details: read-out: Activity; method in brief: as §2
[17] = system: Streptococcus pyogenes; experiment: Antibacterial activity against Streptococcus pyogenes ATCC 21547 after 18 to 20 hrs by microbroth dilution method; assay type: functional; method in brief: as §1
[18] = system: Staphylococcus capitis; experiment: Antibacterial activity against Staphylococcus capitis after 18 to 20 hrs by microbroth dilution method; assay type: functional; method in brief: as §1
[19] = system: Escherichia coli; experiment: Antibacterial activity against Escherichia coli ATCC 25922 after 18 to 20 hrs by microbroth dilution method; assay type: functional; method in brief: as §1
[20] = Toxicity in human erythrocytes assessed as hemolysis at 3 uM after 40 mins; assay type: cell-based, Erythrocyte; details: read-out: Activity; method in brief: as §2
[21] = system: Acinetobacter junii; experiment: Antibacterial activity against […] Acinetobacter junii RT-4 after 18 to 20 hrs by microbroth dilution method; assay type: functional; method in brief: as §1
[22] = system: Staphylococcus aureus; experiment: Antibacterial activity against Staphylococcus aureus Cowan I after 18 to 20 hrs by microbroth dilution method; assay type: functional; method in brief: as §1
[23] = system: Escherichia coli; experiment: Antibacterial activity against Escherichia coli D21 after 18 to 20 hrs by microbroth dilution method; assay type: functional; method in brief: as §1

Compound | MIC [1] | hemolysis at 40 min, 6 µM [2] | MIC [3] | MIC [4] | hemolysis at 40 min, 1.5 µM [5] | MIC [6] | MIC [7] | MIC [8] | hemolysis at 40 min, 12 µM [9] | MIC [10] | MIC [11] | MIC [12] | MIC [13] | MIC [14] | MIC [15] | hemolysis at 40 min, 24 µM [16] | MIC [17] | MIC [18] | MIC [19] | hemolysis at 40 min, 3 µM [20] | other results
CC[C@H](C)[C@H](NC(=O)[C@H](CCCNC(=N)N)NC(=O)CNC(=O)[C@H](CC(C)C)NC(=O)[C@H](Cc1ccccc1)NC(=O)[C@H](CCCCN)NC(=O)[C@H](CO)NC(=O)[C@H](Cc1ccccc1)NC(=O)[C@H](Cc1c[nH]c2ccccc12)NC(=O)[C@@H]1CCCN1C(=O)[C@@H](NC(=O)[C@@H](N)Cc1ccccc1)C(C)C)C(=O)N[C@@H](CC(C)C)C(N)=O (H-FVPWFSKFLGRIL-NH2) | 6 µM (≈ 9.65 µg/mL) | 10% | 6 µM (≈ 9.65 µg/mL) | 3 µM (≈ 4.83 µg/mL) | 4.5% | > 48 µM | 1.5 µM (≈ 2.41 µg/mL) | 1.5 µM (≈ 2.41 µg/mL) | 42% | 6 µM (≈ 9.65 µg/mL) | 6 µM (≈ 9.65 µg/mL) | 3 µM (≈ 4.83 µg/mL) | 6 µM (≈ 9.65 µg/mL) | 3 µM (≈ 4.83 µg/mL) | 24 µM (≈ 38.6 µg/mL) | 92% | 6 µM (≈ 9.65 µg/mL) | 1.5 µM (≈ 2.41 µg/mL) | 24 µM (≈ 38.6 µg/mL) | 6% | MIC [21]: 6 µM (≈ 9.65 µg/mL); MIC [22]: 1.5 µM (≈ 2.41 µg/mL); MIC [23]: 12 µM (≈ 19.3 µg/mL)
CC[C@H](C)[C@H](NC(=O)[C@H](CCCNC(=N)N)NC(=O)CNC(=O)[C@H](CC(C)C)NC(=O)[C@H](Cc1ccccc1)NC(=O)[C@H](CCCNC(=N)N)NC(=O)[C@H](CO)NC(=O)[C@H](Cc1ccccc1)NC(=O)[C@H](Cc1c[nH]c2ccccc12)NC(=O)[C@H](CCCNC(=N)N)NC(=O)[C@@H](NC(=O)[C@@H](N)Cc1ccccc1)C(C)C)C(=O)N[C@@H](CC(C)C)C(N)=O (H-FVRWFSRFLGRIL-NH2) | 6 µM (≈ 10.2 µg/mL) | 43% | 24 µM (≈ 40.7 µg/mL) | 6 µM (≈ 10.2 µg/mL) | 6% | 24 µM (≈ 40.7 µg/mL) | 6 µM (≈ 10.2 µg/mL) | 3 µM (≈ 5.09 µg/mL) | 92% | 24 µM (≈ 40.7 µg/mL) | 6 µM (≈ 10.2 µg/mL) | 6 µM (≈ 10.2 µg/mL) | 24 µM (≈ 40.7 µg/mL) | 12 µM (≈ 20.4 µg/mL) | 24 µM (≈ 40.7 µg/mL) | 100% | 3 µM (≈ 5.09 µg/mL) | 6 µM (≈ 10.2 µg/mL) | 48 µM (≈ 81.4 µg/mL) | 14% | MIC [21]: 12 µM (≈ 20.4 µg/mL); MIC [22]: 6 µM (≈ 10.2 µg/mL); MIC [23]: 24 µM (≈ 40.7 µg/mL)
CC[C@H](C)[C@H](NC(=O)[C@H](CCCNC(=N)N)NC(=O)CNC(=O)[C@H](CC(C)C)NC(=O)[C@H](Cc1ccccc1)NC(=O)[C@H](CCCNC(=N)N)NC(=O)[C@H](CO)NC(=O)[C@H](Cc1ccccc1)NC(=O)[C@H](Cc1c[nH]c2ccccc12)NC(=O)[C@H](CCC(N)=O)NC(=O)[C@@H](NC(=O)[C@@H](N)Cc1ccccc1)C(C)C)C(=O)N[C@@H](CC(C)C)C(N)=O (H-FVQWFSRFLGRIL-NH2) | 12 µM (≈ 20 µg/mL) | 29% | 12 µM (≈ 20 µg/mL) | 6 µM (≈ 10 µg/mL) | 4% | 48 µM (≈ 80.1 µg/mL) | 6 µM (≈ 10 µg/mL) | 6 µM (≈ 10 µg/mL) | 90% | 12 µM (≈ 20 µg/mL) | 6 µM (≈ 10 µg/mL) | 6 µM (≈ 10 µg/mL) | 12 µM (≈ 20 µg/mL) | 6 µM (≈ 10 µg/mL) | 24 µM (≈ 40 µg/mL) | 98% | 6 µM (≈ 10 µg/mL) | 6 µM (≈ 10 µg/mL) | 12 µM (≈ 20 µg/mL) | 9% | MIC [21]: 6 µM (≈ 10 µg/mL); MIC [22]: 6 µM (≈ 10 µg/mL); MIC [23]: 48 µM (≈ 80.1 µg/mL)

Source: ChEMBL document CHEMBL1687913, “Structure-activity relationship, conformational and biological studies of temporin L analogues” (J Med Chem, 2011)
